# Assay outcomes: PubChem, several laboratories
# The list is not random: actives were taken first. Their share in the collection is about 5.5%.
# STAT1 blocker: STAT1 signaling inhibitors, primary screen, cell-based, HTS, luciferase reporter. inhibition, % at 5.5 µM. 200,000 tested, 0.35% active. NIH 3T3 STAT1-luciferase reporter, IFN-gamma, luminescence;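 active = inhibition above a set limit, the mean inhibition across all tested compounds plus 3 SD, cut at about 34% in these data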;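 note: 0% = IFN-gamma with DMSO and 100% = IFN-gamma with 300 µM nifuroxazide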
# KCC2 mod: KCC2 cotransporter modulators, thallium flux, primary screen, cell-based, HEK293 KCC2, FluoZin-2 fluorescence, MLSMR; KCC2 cells, thallium flux FluoZin-2 fluorescence; B-score of Tl+ flux slope (higher = more flux/activation; lower = inhibition) at 10 µM; 190,000 tested, 2.2% active; AID 1456, 2008;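 active = thallium flux slope and its plate-corrected score both differing from the plate sample mean at a set confidence after two filtering rounds, in either direction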;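 note: slope of fluorescence scaled to starting intensity during 10 to 20 s after thallium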
# Target sequence (Q9H2X9 whole entry, looked up): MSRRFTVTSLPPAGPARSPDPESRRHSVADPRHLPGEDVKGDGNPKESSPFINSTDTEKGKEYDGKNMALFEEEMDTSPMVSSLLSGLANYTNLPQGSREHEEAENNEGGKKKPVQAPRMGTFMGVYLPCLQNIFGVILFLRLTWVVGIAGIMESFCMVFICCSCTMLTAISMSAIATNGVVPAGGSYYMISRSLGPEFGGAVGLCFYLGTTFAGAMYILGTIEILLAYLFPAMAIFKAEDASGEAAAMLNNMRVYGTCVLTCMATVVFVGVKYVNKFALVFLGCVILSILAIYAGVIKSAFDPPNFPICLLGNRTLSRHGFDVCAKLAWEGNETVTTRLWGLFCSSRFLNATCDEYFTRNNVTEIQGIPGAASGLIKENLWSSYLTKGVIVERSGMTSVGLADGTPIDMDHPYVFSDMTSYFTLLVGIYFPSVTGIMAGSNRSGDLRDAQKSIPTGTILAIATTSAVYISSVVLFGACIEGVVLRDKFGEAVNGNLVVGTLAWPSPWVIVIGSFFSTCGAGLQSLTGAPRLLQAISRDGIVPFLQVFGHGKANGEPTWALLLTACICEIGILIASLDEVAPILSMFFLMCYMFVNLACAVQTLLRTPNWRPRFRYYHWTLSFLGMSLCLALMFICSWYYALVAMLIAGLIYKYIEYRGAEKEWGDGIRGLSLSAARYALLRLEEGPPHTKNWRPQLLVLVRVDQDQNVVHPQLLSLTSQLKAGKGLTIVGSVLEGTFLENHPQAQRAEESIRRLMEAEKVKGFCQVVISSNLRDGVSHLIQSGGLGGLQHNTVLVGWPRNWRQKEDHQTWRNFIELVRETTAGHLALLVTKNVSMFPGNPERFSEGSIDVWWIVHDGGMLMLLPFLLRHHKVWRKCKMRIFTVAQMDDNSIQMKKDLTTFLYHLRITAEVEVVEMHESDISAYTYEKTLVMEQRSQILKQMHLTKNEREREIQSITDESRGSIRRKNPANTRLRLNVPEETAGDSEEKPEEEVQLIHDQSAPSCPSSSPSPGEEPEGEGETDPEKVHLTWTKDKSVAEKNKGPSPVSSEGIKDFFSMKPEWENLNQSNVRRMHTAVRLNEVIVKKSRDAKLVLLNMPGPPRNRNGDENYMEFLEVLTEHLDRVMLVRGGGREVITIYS
# HSV augment: enhancers of HSV replication in host cells, fold increase, host cell viability | HSV replication augmentation in cells | maximum fold increase | 220,000 tested, 0.005% active | AID 1956, 2009; in the data active = maximum fold increase above about 1.5; inconclusive = no clear call, values can overlap the other calls; tested in PC3 cells
# STAT3 inh: IL-6 driven STAT3 reporter inhibitors, primary screen, U3A cells, luciferase, luminescence, MLSCN library | IL-6 STAT3-luciferase reporter; host cell line lacks STAT1 | inhibition, % at 5.5 µM | 190,000 tested, 0.89% active;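 active = inhibition above the mean inhibition across all screened compounds plus 3 SD, cut at about 44% in these data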;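 note: 0% = DMSO only wells and 100% = 100 µM nifuroxazide control wells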
# STAT3 activator: IL-6 driven STAT3 reporter potentiators, primary screen, U3A cells, luciferase, luminescence, MLSCN library | activation (% of control), % at 5.6 µM | AID 871, 2007 | 190,000 tested, 0.91% active | IL-6 STAT3-luciferase reporter; 100% = signal with IL-6 EC80 alone;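 active = activation above the screen-wide mean of compound activation plus 3 SD, cut at about 130% in these data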;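 note: 0% = background luminescence of wells with medium and substrate only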
#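 Detection: reporter luminescence signal / Assay system: STAT1-lacking human U3A cells, STAT3 luciferase reporter / Incubation: compound pre-incubation 1 h before IL-6, then 6 h stimulation at 37 °C / Control set: IL-6-only high control / Read-out: % activation relative to IL-6 control / Probe or stimulus: Interleukin-6, 33 ng/mL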
# STAT1 act: STAT1 signaling activators, primary screen, cell-based, HTS, luciferase reporter; NIH 3T3 STAT1-luciferase reporter, IFN-gamma, luminescence; 100% = IFN-gamma alone, no compound; 200,000 tested, 2.6% active; activation (% of control), % at 5.5 µM;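 active = activation above the screen-wide mean activation plus 3 SD, cut at about 130% in these data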;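 note: raw ratio to IFN-gamma control signal so 100% means no change and 0% no light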
# KCC2 secondary: KCC2 modulators in sodium-free buffer, confirmation, cell-based, HEK293 KCC2, thallium flux, secondary assay. shares compounds with KCC2 mod. FluoZin2 fluorescence; hits give high values. normalised thallium flux (F/F0 slope) at 10 µM. 3,700 tested, 15% active;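 active = thallium flux slope above the same plate's solvent-only control mean plus 3 SD; inconclusive = the two replicate wells disagree; inactive = no significant difference from solvent-only control wells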
# KCC2 bumet counter: thallium flux persisting under bumetanide in KCC2 cells, confirmation, counter-screen for KCC2 modulator project, cell-based, HEK293 KCC2, FluoZin2, secondary assay 3; shares compounds with KCC2 mod; HEK293-KCC2 + bumetanide/ouabain; hits give high values; normalized thallium flux at 10 µM; 3,700 tested, 49% active;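 active = thallium entry rate above the same plate's blocked-transporter control wells by more than 3 SD; inconclusive = the two repeat wells disagree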;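 note: raw slope of fluorescence over initial fluorescence between 10 and 20 s after thallium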
# KCC2 sec2: KCC2 modulators without ouabain present, confirmation, cell-based, HEK293 KCC2, thallium flux, FluoZin2, secondary assay 2 | shares compounds with KCC2 mod | thallium flux FluoZin2 fluorescence; actives lie on both sides; F/F0 rise rate, 10–20 s post-thallium | normalized thallium flux at 10 µM | 3,700 tested, 23% active | AID 1715, 2009;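 active = thallium flux slope more than 3 SD above or below the plate's solvent-only control mean, mostly below; inconclusive = the two repeat wells disagreed; inactive = no significant shift from solvent-only controls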;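 note: raw slope with 0.1% DMSO as baseline and bumetanide as block control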
# HEK counter1: thallium flux modulation in parental HEK cells, confirmation, counter-screen for KCC2 modulator project, cell-based, counterscreen 1. 3,700 tested, 46% active. AID 1716, 2009. shares compounds with KCC2 mod. thallium flux rate (normalised fluorescence) at 10 µM. HEK293 parental cells, thallium flux FluoZin2, ouabain; baseline-ratio fluorescence slope, 10–20 s after thallium;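 active = thallium flux rate significantly above the same plate's solvent-only control wells, beyond their mean plus 3 SD; inconclusive = the two replicate wells gave conflicting results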
# KCC2 retest ouab: KCC2 inhibitors and activators, ouabain retest, confirmation, HEK-KCC2 cells; HEK293-KCC2, thallium flux FluoZin2 fluorescence; bidirectional: low = inhibitor, high = activator; 3,700 tested, 48% active; raw Tl+ flux slope (below DMSO = inhibition, above = activation) at 10 µM; shares compounds with KCC2 mod;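 active = thallium flux slope beyond 3 SD from same-plate DMSO control mean in most replicates, usually higher, sometimes lower; inconclusive = repeat tests gave conflicting results; inactive = no significant difference from controls in most replicates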;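 note: slope of initial-normalized fluorescence between seconds 10 and 20 after thallium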
# HEK293 Tl flux2: native HEK Tl+ uptake effects, second counter-screen – HEK cells, counterscreen 2, counter-screen for KCC2 modulator project, confirmation; shares compounds with KCC2 mod; HEK293 parental, thallium flux FluoZin-2 fluorescence slope; thallium flux slope at 10 µM; 3,700 tested, 33% active; AID 1718, 2009;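 active = thallium flux slope above the same plate's solvent-control mean plus 3 SD in both duplicate wells; inconclusive = duplicate wells that disagreed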;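 note: run without ouabain in cells lacking the KCC2 cotransporter; slope of fluorescence scaled to its starting value between 10 and 20 s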
# The depositor's hits bear a star; i = inactive; ? = inconclusive; nt = not tested or not shown.
SMILES,STAT1 blocker,KCC2 mod,HSV augment,STAT3 inh,STAT3 activator,STAT1 act,KCC2 secondary,KCC2 bumet counter,KCC2 sec2,HEK counter1,KCC2 retest ouab,HEK293 Tl flux2
O=c1[nH]c(=O)n(Cc2ccc(F)cc2)c(O)c1C=NCc1cccnc1,-7,4.4*,i,-1,105,107,0.0095,0.0056,0.033,0.0044,0.019,0.011
O=c1[nH]c(O)c(N=Nc2cc([N+](=O)[O-])ccc2O)c(=O)[nH]1,17,nt,i,4,100,82,0.0072,?,0.032,0.008,0.019,0.012
CC(C)NC(=O)Cn1cc(C(=O)c2ccccc2F)c2ccccc21,7,-1.4,i,-5,105,94,nt,nt,nt,nt,nt,nt
CC(C)CC(NC(=O)C1CCCCC1)C(=O)N1CCC2(CC1)OCCO2 (stereo unspecified),0,nt,i,4,101,100,nt,nt,nt,nt,nt,nt
CNc1cc(Cl)c2nonc2c1[N+](=O)[O-],-50,-4.6*,i,-9,112,141*,0.0073,0.007*,?,0.007,0.017,0.01
Cc1cc(N2C(=O)C3CCCN3C2c2ccccc2)no1 (stereo unspecified),-3,nt,i,8,100,103,nt,nt,nt,nt,nt,nt
CC(C)c1oc(=O)cc2c1[C@@H](O)[C@H]1OC(=O)[C@@]3(C)C[C@@H](O)[C@@H](O)[C@@]2(C)C13 (stereo partly specified),20,5.5*,i,23,78,82,0.0096,0.0068,0.029,?,0.021,0.01
O=C1C2CCCN2C(c2cccnc2)N1c1nccs1 (stereo unspecified),-5,3.2*,nt,2,101,105,0.016,?,0.028,0.0075,0.016,0.0099
CCCC(=O)OCC[N+](C)(C)C,-2,4.9*,i,-1,103,102,?,0.008,0.029,0.0072,0.022,0.0098
COc1ccc(-n2c(=O)[nH]c3ccccc3c2=O)c(OC)c1,-4,0.16,i,10,94,103,nt,nt,nt,nt,nt,nt
CC(=O)N1N=C2C3CCN(CC3)C2C1c1ccc(Br)cc1 (stereo unspecified),nt,0.99,i,nt,nt,nt,nt,nt,nt,nt,nt,nt
CNc1ccc2oc(C[C@H]3O[C@@]4(CC[C@H]3C)O[C@H]([C@H](C)C(=O)c3ccc[nH]3)[C@H](C)C[C@H]4C)nc2c1C(=O)O,nt,7.4*,i,nt,nt,nt,0.0066,0.0092*,0.035,?,?,0.011
S=C1Nc2ccccc2Sc2ccccc21,-5,48*,i,-17,120,104,0.019*,0.075*,0.03,0.054*,0.053*,0.013*
CC(C)C[C@H](NC(=O)[C@@H]1CCCN1C(=O)[C@@H](N)Cc1ccc(O)cc1)C(=O)NCC(N)=O,-14,-3.1*,i,3,99,113,?,0.0057*,0.031,?,0.021,0.011
NC(=O)c1ccc(N=Nc2c(O)[nH]c(=O)[nH]c2=O)cc1,15,0.44,i,16,86,87,nt,nt,nt,nt,nt,nt
COC(=O)[C@@H]1C[C@@]1(C)[C@@H](NP(=O)(c1ccccc1)c1ccccc1)c1ccccc1,-10,-0.17,i,-2,100,109,nt,nt,nt,nt,nt,nt
O=C1C2CCCN2C(c2cccnc2)N1c1ccc(Cl)cc1 (stereo unspecified),-3,0.18,i,-11,112,103,nt,nt,nt,nt,nt,nt
CC(C)n1c(O)c(C=NCc2cccnc2)c(=O)[nH]c1=S,nt,-0.79,i,nt,nt,nt,nt,nt,nt,nt,nt,nt
CCC(C)n1c(O)c(C=Nc2cccc(C(F)(F)F)c2)c(=O)[nH]c1=S (stereo unspecified),0,0.77,i,-3,104,99,0.0062,0.018*,0.03,0.019*,0.025*,0.015*
COc1ccccc1CCNC1CCC(C(C)(C)C)CC1 (stereo unspecified),11,-0.04,i,7,101,90,nt,nt,nt,nt,nt,nt
COc1ccc(-n2c(=O)[nH]c3ccccc3c2=O)cc1,1,0.9,i,3,100,99,0.0096,0.0063,0.031,0.0084,0.019,0.01
Cc1cc([N+](=O)[O-])c(Cl)cc1NC(=O)C(C)C,1,0.73,i,8,95,99,nt,nt,nt,nt,nt,nt
